# Data as given in ChEMBL document CHEMBL1255381, “Golgicide A reveals essential roles for GBF1 in Golgi assembly and function” (Nat Chem Biol, 2009).
# Active and inactive are the calls of the source. The calls are words filed in the database; no cut-off is given here.
# Experiments:
# [1] = tested on: Vero; test: Inhibition of Arf1 in african green monkey Vero cells assessed as giantin positive punctate structures in contact with Sec31-positive ER exit site at 10 ug/ml after 1 hr by immunofluorescence method; format: cell-based; conditions: Chlorocebus sabaeus
# In short: (§1)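 Vero cells given BFA 10 μg/ml or compound 10 μM for 60 min, fixed, co-stained for giantin and ER exit site marker Sec31; giantin puncta relative to ERES scored by immunofluorescence.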
# [2] = tested on: Vero; test: Inhibition of GBF1 N846A mutant in african green monkey Vero cells mutant assessed as effect on change in golgi morphology at 10 uM after 1 hr by immunofluorescence method; format: cell-based; conditions: Chlorocebus sabaeus
# In short: (§2)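 Vero cells transiently transfected (Lipofectamine 2000) with HA-tagged GBF1 wild type or R843A, K844A, Q845A or N846A mutant; after 36 h exposed 60 min to compound 10 μM, fixed, stained anti-HA and anti-giantin; Golgi morphology scored in expressing cells.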
# [3] = tested on: Vero; test: Inhibition of GBF1 in african green monkey Vero cells assessed as colocalization with ERGIC-53 marker in ER-golgi intermediate compartment by immunofluorescence method; format: cell-based; conditions: Chlorocebus sabaeus
# [4] = tested on: Vero; test: Inhibition of GBF1 in african green monkey Vero cells assessed as Arf1 activation at 10 uM after 1 hr; format: cell-based; conditions: Chlorocebus sabaeus
# [5] = tested on: Vero; test: Inhibition of GBF1 in african green monkey Vero cells assessed as giantin positive punctate structures in contact with Sec31-positive ER exit site at 10 uM after 1 hr by immunofluorescence method; format: cell-based; conditions: Chlorocebus sabaeus; in short: as §1
# [6] = tested on: Vero; test: Inhibition of GBF1 in african green monkey Vero cells assessed as rapid GGA3 dispersal from trans golgi network at 10 uM after 5 mins by immunofluorescence method; format: cell-based; conditions: Chlorocebus sabaeus
# [7] = tested on: Vero; test: Inhibition of GBF1 M832L in african green monkey Vero cells assessed as inhibition of StxB-SS retrogade transport from endosomes to TGN at 10 uM by immunofluorescence method; format: cell-based; conditions: Chlorocebus sabaeus
# [8] = tested on: Vero; test: Inhibition of GBF1-M832L mutant in african green monkey Vero cells assessed as Arf1 activation at 10 uM after 1 hr; format: cell-based; conditions: Chlorocebus sabaeus
# [9] = tested on: Vero; test: Inhibition of GBF1 M832L mutant in african green monkey Vero cells assessed as effect on betaCOP localization from golgi at 100 uM by immunofluorescence method; format: cell-based; conditions: Chlorocebus sabaeus
# [10] = tested on: Vero; test: Inhibition of GBF1 M832L mutant in african green monkey Vero cells assessed as effect on TGN46 localization from golgi at 100 uM by immunofluorescence method; format: cell-based; conditions: Chlorocebus sabaeus
# [11] = tested on: Vero; test: Effect on BIG1 distribution from golgi in african green monkey Vero cells by immunofluorescence method; format: functional, cell-based; conditions: Chlorocebus sabaeus
# [12] = tested on: Vero; test: Inhibition of GBF1 in african green monkey Vero cells overexpressing BIG1 assessed as distribution of trans-Golgi marker TGN46 from TGN at 10 uM after 1 hr by immunofluorescence method; format: cell-based; conditions: Chlorocebus sabaeus
# [13] = tested on: Vero; test: Inhibition of GBF1 Q845A mutant in african green monkey Vero cells mutant assessed as effect on change in golgi morphology at 10 uM after 1 hr by immunofluorescence method; format: cell-based; conditions: Chlorocebus sabaeus; in short: as §2
# [14] = tested on: Vero; test: Effect on transit of transferrin through endocytic and recycling pathway in african green monkey Vero cells at 10 uM after 1 hr by immunofluorescence method; format: functional, cell-based; conditions: Chlorocebus sabaeus
# [15] = tested on: Vero; test: Inhibition of GBF1 in african green monkey Vero cells assessed as colocalization of tsVSVG-GFP with […] at 10 uM by immunofluorescence method; format: cell-based; conditions: Chlorocebus sabaeus
# [16] = tested on: Vero; test: Inhibition of GBF1 in african green monkey Vero cells assessed as punctate and diffuse distribution of medial-Golgi marker giantin […] at 10 uM after 1 hr by immunofluorescence method; format: cell-based; conditions: Chlorocebus sabaeus
# [17] = tested on: Vero; test: Inhibition of GBF1 mediated NPY-GFP secretion in african green monkey Vero cells at 10 uM by immunofluorescence method; format: cell-based; conditions: Chlorocebus sabaeus
# [18] = tested on: Vero; test: Inhibition of GBF1 in african green monkey Vero cells assessed as induction of betaCOP dispersal from golgi membranes at 10 uM after 5 mins by immunofluorescence method; format: cell-based; conditions: Chlorocebus sabaeus
# [19] = tested on: Vero; test: Inhibition of GBF1-M832L mutant mediated NPY-GFP secretion in african green monkey Vero cells at 10 uM by immunofluorescence method; format: cell-based; conditions: Chlorocebus sabaeus
# [20] = tested on: Vero; test: Inhibition of Arf1 in african green monkey Vero cells assessed as inhibition of StxB-SS retrogade transport from endosomes to TGN at 10 ug/ml by immunofluorescence method; format: cell-based; conditions: Chlorocebus sabaeus
# [21] = tested on: Vero; test: Inhibition of GBF1 in african green monkey Vero cells overexpressing BIG1 assessed as punctate and diffuse distribution of medial-Golgi marker giantin from golgi at 10 uM after 1 hr by immunofluorescence method; format: cell-based; conditions: Chlorocebus sabaeus
# [22] = tested on: Vero; test: Induction of GBF1 in african green monkey Vero cells assessed as punctate and diffuse distribution of cis-Golgi marker GM130 from TGN at 10 uM after 1 hr by immunofluorescence method; format: cell-based; conditions: Chlorocebus sabaeus
# [23] = tested on: Vero; test: Inhibition of GBF1 in african green monkey Vero cells assessed as rapid AP-1 dispersal from golgi membranes at 10 uM after 5 mins by immunofluorescence method; format: cell-based; conditions: Chlorocebus sabaeus
# [24] = tested on: Vero; test: Inhibition of GBF1-M832L mutant in african green monkey Vero cells assessed as colocalization of tsVSVG-GFP with […] at 10 uM by immunofluorescence method; format: cell-based; conditions: Chlorocebus sabaeus
# [25] = tested on: Vero; test: Inhibition of GBF1 in african green monkey Vero cells assessed as inhibition of StxB-SS retrogade transport from endosomes to TGN at 10 uM by immunofluorescence method; format: cell-based; conditions: Chlorocebus sabaeus
# [26] = tested on: MDCK; test: Induction of betaCOP distribution from golgi membranes in MDCK cells at 10 uM after 1 hr by immunofluorescence method; format: functional, cell-based; conditions: Canis lupus familiaris
# In short: (§3)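 MDCK cells (EMEM, 10% FCS) and Vero cells, untreated or given compound 10 μM for 1 h; fixed and immunostained for βCOP and Golgi markers; distribution compared by immunofluorescence.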
# [27] = tested on: Vero; test: Inhibition of Arf1 in african green monkey Vero cells assessed as decrease in Arf1-GTP levels at 10 ug/ml after 1 hr; format: cell-based; conditions: Chlorocebus sabaeus
# In short: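 Vero cells transduced with adenoviral Arf1-V5, alone or with GBF1-ML-HA; next day reseeded, then 45 min at 37°C with medium, BFA 10 µg/ml or compound 10 μM. Lysates pulled down with GGA3 VHS-GAT-GST on glutathione agarose, 30 min 4°C; Arf1-GTP by anti-V5 Western, band densitometry, duplicate experiments averaged.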
# [28] = tested on: Vero; test: Inhibition of GBF1 in african green monkey Vero cells assessed as tsVSVG-GFP transport to plasma membrane at 10 uM by immunofluorescence method; format: cell-based; conditions: Chlorocebus sabaeus
# In short: (§4)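 Vero cells co-transfected with tsVSVG-GFP (ts045) and optionally GBF1-HA WT or M832L; held 12-16 h at 42°C for ER arrest, then cycloheximide 100 µg/ml plus compound 10 µM or BFA 10 µg/ml, shifted to 32°C for various times (up to 4 h); fixed, anti-HA stained, transport imaged.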
# [29] = tested on: Vero; test: Inhibition of GBF1 K844A mutant in african green monkey Vero cells mutant assessed as effect on change in golgi morphology at 10 uM after 1 hr by immunofluorescence method; format: cell-based; conditions: Chlorocebus sabaeus; in short: as §2
# [30] = tested on: Vero; test: cells; format: functional, cell-based; conditions: Chlorocebus sabaeus, 0.5 h
# [31] = tested on: Vero; test: Inhibition of GBF1-M832L mutant in african green monkey Vero cells assessed as tsVSVG-GFP transport to plasma membrane at 10 uM by immunofluorescence method; format: cell-based; conditions: Chlorocebus sabaeus; in short: as §4
# [32] = tested on: Vero; test: Inhibition of GBF1 in african green monkey Vero cells assessed as rapid COPI redistribution from golgi at 10 uM after 5 mins by immunofluorescence method; format: cell-based; conditions: Chlorocebus sabaeus
# [33] = tested on: Vero; test: Inhibition of GBF1 R843A mutant in african green monkey Vero cells mutant assessed as effect on change in golgi morphology at 10 uM after 1 hr by immunofluorescence method; format: cell-based; conditions: Chlorocebus sabaeus; in short: as §2
# [34] = tested on: MDCK; test: Effect on golgi morphology in MDCK cells at 10 uM after 1 hr by immunofluorescence method; format: functional, cell-based; conditions: Canis lupus familiaris; in short: as §3
# [35] = tested on: Vero; test: Inhibition of GBF1 M832L mutant in african green monkey Vero cells assessed as effect on GM130 localization from golgi at 100 uM by immunofluorescence method; format: cell-based; conditions: Chlorocebus sabaeus
# [36] = tested on: Vero; test: Inhibition of Arf1 in african green monkey Vero cells assessed as punctate and diffuse distribution of medial-Golgi marker giantin at 10 ug/ml after 1 hr by immunofluorescence method; format: cell-based; conditions: Chlorocebus sabaeus
# [37] = tested on: Vero; test: Effect on depolymerization of actin microfilaments in african green monkey Vero cells at 10 uM after 30 mins by immunofluorescence method; format: functional, cell-based; conditions: Chlorocebus sabaeus
# In short: (§5)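 Vero cells (DMEM, 10% FCS, 1% nonessential amino acids, 37°C, 5% CO2) exposed 30 min at 37°C to compound, DMSO, nocodazole or cytochalasin B; fixed and immunostained for microtubules or actin; scored by immunofluorescence microscopy.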
# [38] = tested on: Vero; test: Effect on BIG2 distribution from golgi in african green monkey Vero cells by immunofluorescence method; format: functional, cell-based; conditions: Chlorocebus sabaeus
# [39] = tested on: Vero; test: Effect on disruption of microtubules in african green monkey Vero cells at 10 uM after 30 mins by immunofluorescence method; format: functional, cell-based; conditions: Chlorocebus sabaeus; in short: as §5
structure (smiles),measurement,setting,value
Fc1cc(F)c2c(c1)[C@H]1C=CC[C@H]1C(c1cccnc1)N2 (some centres undefined) [GOLGICIDE A],inhibition,[1],Active
same,inhibition,[2],inactive
same,inhibition,[3],Active
same,inhibition,[4],34%
same,inhibition,[5],Active
same,inhibition,[6],inactive
same,inhibition,[7],Active
same,inhibition,[8],inactive
same,inhibition,[9],inactive
same,inhibition,[10],inactive
same,Activity,[11],inactive
same,inhibition,[12],inactive
same,inhibition,[13],inactive
same,Activity,[14],inactive
same,inhibition,[15],Active
same,inhibition,[16],Active
same,inhibition,[17],Active
same,inhibition,[18],Active
same,inhibition,[19],inactive
same,inhibition,[20],Active
same,inhibition,[21],inactive
same,Activity,[22],Active
same,inhibition,[23],inactive
same,inhibition,[24],inactive
same,inhibition,[25],Active
same,Activity,[26],inactive
same,inhibition,[27],75%
same,inhibition,[28],Active
same,inhibition,[29],inactive
same,IC50,[30],3.3 µM
same,inhibition,[31],inactive
same,inhibition,[32],Active
same,inhibition,[33],inactive
same,Activity,[34],inactive
same,inhibition,[35],inactive
same,inhibition,[36],Active
same,Activity,[37],inactive
same,Activity,[38],inactive
same,Activity,[39],inactive
